Experimental data reported in ChEMBL document CHEMBL2176901, “Pyrrolo[3,4-h]quinolinones a new class of photochemotherapeutic agents” (Bioorg Med Chem, 2011).
Calls of active or inactive are those of the source. The rule behind the calls is not given here.

Key:
HL-60 [1] = assay: Phototoxicity in 2.5 J/cm'2 UV-A irradiated human HL60 cells after 72 hrs by MTT assay; format: functional, cell-based; conditions: HL-60, light or radiation study
Method in brief: (§1)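 HL-60 and Jurkat (8×10³/well, RPMI-1640) and MCF-7, LoVo, NCTC-2544 (5×10³/well; DMEM or Ham's F12) preincubated 18 h at 37 °C, 5% CO₂. Compound in DMSO diluted in HBSS pH 7.2, 30 min at 37 °C, then UV-A at 2.5 or 3.75 J/cm². Medium replaced, 72 h incubation, MTT read-out. IC50 as mean ± SEM of three experiments.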

HL-60 [2] = assay: Phototoxicity in 3.75 J/cm'2 UV-A irradiated human HL60 cells after 72 hrs by MTT assay; format: functional, cell-based; conditions: HL-60, light or radiation study; method in brief: as §1
Jurkat [3] = assay: Phototoxicity in 2.5 J/cm'2 UV-A irradiated human Jurkat cells after 72 hrs by MTT assay; format: functional, cell-based; conditions: light or radiation study; method in brief: as §1
Jurkat [4] = assay: Phototoxicity in 3.75 J/cm'2 UV-A irradiated human Jurkat cells after 72 hrs by MTT assay; format: functional, cell-based; conditions: light or radiation study
Method in brief: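 Jurkat cells (8 × 10³/well) in RPMI-1640 with 10% FBS, held 18 h at 37 °C, 5% CO2. Compound stock in DMSO was diluted in HBSS pH 7.2 and added for 30 min at 37 °C. Cells were UV-A irradiated (lamp mainly 365 nm, 4.0 mW/cm²), then returned to medium for 72 h. MTT readout. IC50 is the mean ± SEM of three experiences.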

MCF7 [5] = assay: Phototoxicity in 2.5 J/cm'2 UV-A irradiated human MCF7 cells after 72 hrs by MTT assay; format: functional, cell-based; conditions: MCF7, light or radiation study; method in brief: as §1
MCF7 [6] = assay: Phototoxicity in 3.75 J/cm'2 UV-A irradiated human MCF7 cells after 72 hrs by MTT assay; format: functional, cell-based; conditions: MCF7, light or radiation study
Method in brief: (§2)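 Seeded at 5 × 10³ cells/well with 10% FBS: MCF-7 and NCTC-2544 in DMEM, LoVo in Ham's F12. Pre-incubated 18 h at 37 °C, 5% CO2. Compound (DMSO stock diluted in HBSS pH 7.2) was applied for 30 min at 37 °C, then UV-A irradiation (mainly 365 nm, 4.0 mW/cm²). Medium was restored for 72 h before MTT. IC50 is the mean ± SEM of three experiences.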

LoVo [7] = assay: Phototoxicity in 2.5 J/cm'2 UV-A irradiated human LoVo cells after 72 hrs by MTT assay; format: functional, cell-based; conditions: light or radiation study; method in brief: as §1
LoVo [8] = assay: Phototoxicity in 3.75 J/cm'2 UV-A irradiated human LoVo cells after 72 hrs by MTT assay; format: functional, cell-based; conditions: light or radiation study; method in brief: as §2
[9] = Phototoxicity in 2.5 J/cm'2 UV-A irradiated human NCTC-2544 cells after 72 hrs by MTT assay; format: functional, cell-based; conditions: NCTC-2544, light or radiation study; method in brief: as §1
[10] = Phototoxicity in 3.75 J/cm'2 UV-A irradiated human NCTC-2544 cells after 72 hrs by MTT assay; format: functional, cell-based; conditions: NCTC-2544, light or radiation study; method in brief: as §2
[11] = Photodegradation of the compound in DMSO assessed as formation of photoproducts at 20 uM at 1.3 to 14.3 J/cm'2 UV-A irradiation; format: physicochemical
Method in brief: (§3)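 Compound solutions at 20 μM in DMSO exposed to increasing UV-A doses (HPW 125 lamps, mainly 365 nm, 4.0 mW cm⁻²). Absorption spectra recorded after each dose; isosbestic points noted.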

[12] = Photodegradation of the compound in DMSO assessed as formation of photoproducts at 20 uM at 1.3 to 15.2 J/cm'2 UV-A irradiation; format: physicochemical; method in brief: as §3
Jurkat [13] = assay: Cell cycle arrest in UV-A irradiated human Jurkat cells assessed as accumulation at G1 phase at 5 uM after 24 hrs by propidium iodide based flow cytometry (reference value: 64.4 %); format: functional
Method in brief: (§4)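 Exponentially growing Jurkat cells (5×10^5) irradiated with UV-A (365 nm lamp, 2.5 J/cm²) in presence of compound. After 24 h: fixed in ice-cold 70% ethanol, lysed with RNAse A, stained with PI (10 µg/ml), analysed by flow cytometry. Phases calculated on living cells; subG1 is hypodiploid DNA peak.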

Jurkat [14] = assay: Cell cycle arrest in UV-A irradiated human Jurkat cells assessed as accumulation at S phase at 5 uM after 24 hrs by propidium iodide based flow cytometry (reference value: 25.3 %); format: functional; method in brief: as §4
Jurkat [15] = assay: Cell cycle arrest in UV-A irradiated human Jurkat cells assessed as accumulation at G2/M phase at 5 uM after 24 hrs by propidium iodide based flow cytometry (reference value: 10.3 %); format: functional; method in brief: as §4
Jurkat [16] = assay: Cell cycle arrest in UV-A irradiated human Jurkat cells assessed as accumulation at Sub G1 phase at 5 uM after 24 hrs by propidium iodide based flow cytometry (reference value: 0.1 %); format: functional; method in brief: as §4
Jurkat [17] = assay: Cell cycle arrest in UV-A irradiated human Jurkat cells assessed as accumulation at G1 phase at 10 uM after 24 hrs by propidium iodide based flow cytometry (reference value: 64.4 %); format: functional; method in brief: as §4
Jurkat [18] = assay: Cell cycle arrest in UV-A irradiated human Jurkat cells assessed as accumulation at S phase at 10 uM after 24 hrs by propidium iodide based flow cytometry (reference value: 25.3 %); format: functional; method in brief: as §4
Jurkat [19] = assay: Cell cycle arrest in UV-A irradiated human Jurkat cells assessed as accumulation at G2/M phase at 10 uM after 24 hrs by propidium iodide based flow cytometry (reference value: 10.3 %); format: functional; method in brief: as §4
Jurkat [20] = assay: Cell cycle arrest in UV-A irradiated human Jurkat cells assessed as accumulation at Sub G1 phase at 10 uM after 24 hrs by propidium iodide based flow cytometry (reference value: 0.1 %); format: functional; method in brief: as §4
Nucleic Acid [21] = assay: Binding affinity to salmon testes DNA at drug/DNA ratio of 0.01 by linear dichroism analysis; format: nucleic-acid assay; conditions: Salmonidae
Method in brief: (§5)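 Flow linear dichroism in 10 mM phosphate buffer pH 7.2. Samples oriented in a rotating cylindrical cuvette (0.14 cm path, 800 rpm) at several drug/DNA ratios.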

Nucleic Acid [22] = assay: Binding affinity to salmon testes DNA at drug/DNA ratio of 0.02 by linear dichroism analysis; format: nucleic-acid assay; conditions: Salmonidae; method in brief: as §5
Nucleic Acid [23] = assay: Binding affinity to salmon testes DNA at drug/DNA ratio of 0.03 by linear dichroism analysis; format: nucleic-acid assay; conditions: Salmonidae; method in brief: as §5
Nucleic Acid [24] = assay: Binding affinity to salmon testes DNA at 10 uM by fluorescence titration; format: nucleic-acid assay; conditions: Salmonidae
Method in brief: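 Fluorimetric titration of compound (10 μM) with increasing stDNA (0 to 100 μM) in 10 mM phosphate buffer pH 7.2; quenching of compound fluorescence monitored.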

Jurkat [25] = assay: Induction of lipid peroxidation in 2.5 J/cm'2 UV-A irradiated human Jurkat cells assessed as increase in TBARS formation after 24 hrs by thiobarbituric acid assay; format: functional, cell-based
Method in brief: (§6)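 Lipid peroxidation measured as MDA–thiobarbituric acid adducts, with BHT added to samples; calibrated to a 1,1,3,3-tetraethoxypropane standard curve; protein by Peterson method.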

Jurkat [26] = assay: Induction of lipid peroxidation in 3.75 J/cm'2 UV-A irradiated human Jurkat cells assessed as increase in TBARS formation after 24 hrs by thiobarbituric acid assay; format: functional, cell-based; method in brief: as §6
Jurkat [27] = assay: Induction of apoptosis in UV-A irradiated human Jurkat cells assessed as loss of mitochondrial membrane potential after 6 hrs by cytofluorimetric analysis; format: functional, cell-based
Method in brief: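 Jurkat cells 6, 12 and 24 h after UV-A (2.5 J/cm²) with compound, resuspended in HBSS with JC-1 (1 μg/ml). Green (FL1) and orange (FL2) fluorescence collected by flow cytometry, ≥10000 events; cells with monomeric JC-1 counted as collapsed potential. Mean ± SEM of three experiments.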

Jurkat [28] = assay: Induction of apoptosis in UV-A irradiated human Jurkat cells assessed as increase in number of damaged lysosomes after 6 to 24 hrs by acridine orange- based flow cytometry; format: functional, cell-based
Method in brief: (§7)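 Lysosomal stability in Jurkat cells 6, 12 and 24 h after UV-A (2.5 J/cm²) with compound. Cells resuspended in RPMI-1640 with 1 µM acridine orange; flow cytometry, excitation 488 nm, emission in FL3. Mean ± SEM of three experiments.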

Jurkat [29] = assay: Induction of apoptosis in UV-A irradiated human Jurkat cells assessed as increase in number of damaged lysosomes at 5 to 10 uM by acridine orange-based flow cytometry; format: functional, cell-based; method in brief: as §7

| Activity (Nucleic Acid [21]) | Activity (Nucleic Acid [22]) | Structure (SMILES) | IC50 (HL-60 [1]) [nM] | IC50 (HL-60 [2]) [nM] | IC50 (Jurkat [3]) [nM] | IC50 (Jurkat [4]) [nM] | IC50 (MCF7 [5]) [nM] | IC50 (MCF7 [6]) [nM] | IC50 (LoVo [7]) [nM] | IC50 (LoVo [8]) [nM] | IC50 [9] [nM] | IC50 [10] [nM] | Activity (Jurkat [13]) [%] | Activity (Jurkat [14]) [%] | Activity (Jurkat [15]) [%] | Activity (Jurkat [16]) [%] | Activity (Jurkat [17]) [%] | Activity (Jurkat [18]) [%] | Activity (Jurkat [19]) [%] | Activity (Jurkat [20]) [%] | further results |
| --- | --- | --- | --- | --- | --- | --- | --- | --- | --- | --- | --- | --- | --- | --- | --- | --- | --- | --- | --- | --- | --- |
| – | – | Cc1c2c(cn1Cc1ccccc1)CCc1cc(S(=O)(=O)c3ccccc3)c(=O)[nH]c1-2 | 4000 | 2500 | 13000 | 3000 | > 20000 | 7700 | > 20000 | > 20000 | > 20000 | 14400 | – | – | – | – | – | – | – | – | Stability [11]: Unstable |
| inactive | inactive | COc1nc2c(cc1S(=O)(=O)c1ccccc1)CCc1cn(C)cc1-2 | 1600 | 900 | 1000 | 200 | 2500 | 2000 | 1900 | 900 | 4900 | 1100 | 49.6 | 45.4 | 5 | 4 | 40.1 | 50.4 | 9.5 | 15.9 | Stability [12]: Unstable; Activity (Nucleic Acid [23]): inactive; Activity (Nucleic Acid [24]): inactive; Activity (Jurkat [25]): Dose-dependent effect; Activity (Jurkat [26]): Dose-dependent effect |
| inactive | inactive | CCOC(=O)c1c2c(c(C)n1Cc1ccccc1)-c1[nH]c(=O)c(S(=O)(=O)c3ccccc3)cc1CC2 | 1200 | 800 | 2900 | 1900 | 3300 | 1400 | 4000 | 2300 | 4000 | 2500 | 53.8 | 41.8 | 4.4 | 3.8 | 44.8 | 54.4 | 0.8 | 12.5 | Activity (Jurkat [27]): Active; Activity (Jurkat [28]): Active; Activity (Jurkat [29]): Active; Activity (Nucleic Acid [23]): inactive; Activity (Nucleic Acid [24]): inactive; Activity (Jurkat [25]): Dose-dependent effect; Activity (Jurkat [26]): Dose-dependent effect |
